Measured values as given in ChEMBL document CHEMBL3045564, “Synthesis of photosynthesis-inhibiting nostoclide analogues” (J Agric Food Chem, 2008).
Calls of active or inactive are those of the source. No cut-off for these calls is given here.

What was measured:
[1] = tested on: Spinacia oleracea; assay: Inhibition of photosynthesis in isolated Spinacia oleracea (spinach) chloroplasts assessed as reduction in light-driven ferricyanide reduction at 10 uM; type: functional
Summary of the method: (§1)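 Thylakoid membranes from market spinach leaves, homogenized in ice-cold Tricine-NaOH pH 8.0 with NaCl, MgCl2 and 0.4 M sucrose. Osmotically swollen, kept on ice in the dark. Portions with 20 μg chlorophyll incubated at 24 °C with 1 mM K3Fe(CN)6. Run under saturating light (800 μmol m⁻² s⁻¹), A420 read every 30 s for 10 min. Triplicate; percent inhibition versus untreated controls.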

[2] = tested on: Spinacia oleracea; assay: Inhibition of photosynthesis in isolated Spinacia oleracea (spinach) chloroplasts assessed as reduction in light-driven ferricyanide reduction at 5 uM; type: functional; summary of the method: as §1

Row | SMILES | inhibition [1] | inhibition [2]
1 | Cc1cccc(/C=C2/C=C(Cc3ccccc3)C(=O)O2)c1 | 16.7% | 8%
2 | O=C1O/C(=C\c2cccc(C(F)(F)F)c2)C=C1Cc1ccccc1 | 49.9% | 27.3%
3 | COc1ccc(OC)c(/C=C2/C=C(Cc3ccccc3)C(=O)O2)c1 | 43.5% | 30.3%
4 | COc1cc(OC)c(/C=C2\C=C(Cc3ccccc3)C(=O)O2)c(OC)c1 | 43.6% | 25.2%
5 | O=C1O/C(=C\c2ccc(Cl)cc2)C=C1Cc1ccccc1 | 5.8% | inactive
6 | O=C1O/C(=C\c2ccccc2)C=C1Cc1ccccc1 | 29.2% | 12.7%
7 | N#Cc1cccc(/C=C2/C=C(Cc3ccccc3)C(=O)O2)c1 | inactive | inactive
8 | O=C1O/C(=C\c2ccccc2C(F)(F)F)C=C1Cc1ccccc1 | 44.9% | 23.3%
9 | CN(C)c1ccc(/C=C2/C=C(Cc3ccccc3)C(=O)O2)c(Cl)c1 | 25.4% | 13.8%
10 | Cc1ccc(/C=C2/C=C(Cc3ccccc3)C(=O)O2)cc1 | 8% | inactive
11 | O=C1O/C(=C\c2ccc(C(F)(F)F)cc2)C=C1Cc1ccccc1 | 55.5% | 34%
12 | O=C1O/C(=C\c2ccc(-c3ccccc3)cc2)C=C1Cc1ccccc1 | inactive | inactive
13 | O=C1O/C(=C\c2cccc(O)c2)C=C1Cc1ccccc1 | 6.9% | inactive
14 | O=C1O/C(=C\c2c(F)c(F)c(F)c(F)c2F)C=C1Cc1ccccc1 | 6.6% | inactive
15 | O=C1O/C(=C\c2ccccc2F)C=C1Cc1ccccc1 | 49.5% | 24.5%
16 | CN(C)C(=O)Nc1ccc(Cl)c(Cl)c1 | 95.1% | 93.2%
17 | O=C1O/C(=C\c2ccc(O)cc2)C=C1Cc1ccccc1 | 6.5% | inactive

Row | SMILES | inhibition [1] | inhibition [2]
18 | O=C1O/C(=C\c2cccc(F)c2)C=C1Cc1ccccc1 | 28.8% | 9.5%
19 | COc1ccc(/C=C2/C=C(Cc3ccccc3)C(=O)O2)cc1O | inactive | inactive
20 | O=C1O/C(=C\c2ccc(F)cc2)C=C1Cc1ccccc1 | 25.6% | 9.2%
21 | O=C1O/C(=C\c2cccc(Cl)c2)C=C1Cc1ccccc1 | 20.3% | 5.8%
22 | O=C1O/C(=C\c2ccc([N+](=O)[O-])cc2)C=C1Cc1ccccc1 | 57.8% | 49.8%
23 | CCc1ccc(/C=C2/C=C(Cc3ccccc3)C(=O)O2)cc1 | 50.7% | 40.6%
24 | O=C1O/C(=C\c2ccccc2Cl)C=C1Cc1ccccc1 | 30.8% | 19.4%
25 | O=C1O/C(=C\c2ccc(Br)cc2)C=C1Cc1ccccc1 | inactive | inactive
26 | CN(C)c1ccc(/C=C2/C=C(Cc3ccccc3)C(=O)O2)cc1 | 7.1% | 5.7%
27 | CN(C)c1cccc(/C=C2/C=C(Cc3ccccc3)C(=O)O2)c1 | 38.6% | 10.9%
28 | O=C1O/C(=C\c2cccc([N+](=O)[O-])c2)C=C1Cc1ccccc1 | 39.5% | 30%
29 | N#Cc1ccc(/C=C2/C=C(Cc3ccccc3)C(=O)O2)cc1 | inactive | inactive
30 | Cc1ccccc1/C=C1/C=C(Cc2ccccc2)C(=O)O1 | 26% | 16.7%
31 | O=C1O/C(=C\c2ccccc2O)C=C1Cc1ccccc1 | inactive | inactive
32 | O=C1O/C(=C\c2ccccc2Br)C=C1Cc1ccccc1 | 21.8% | inactive
33 | COc1ccc(/C=C2/C=C(Cc3ccccc3)C(=O)O2)cc1 | 15% | 8.5%
34 | O=C1O/C(=C\c2cccc(Br)c2)C=C1Cc1ccccc1 | 22.6% | 13.8%
